A selection: hits, their analogues and other compounds. The true share with any hit is near 4.1%.
hERG protect: shields human hERG channel from block by proarrhythmic agents. hit rate 0.51% among 310,000. activation (rescue from dofetilide block), less the hit threshold, % at 10 µM. Q12809. CHO-hERG, FluxOR thallium flux, dofetilide IC70 present. AID 1511;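 active means activation above the mean of controls blocked by dofetilide plus 5 SD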;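 further: thallium influx through hERG after potassium depolarization seen as dye fluorescence rise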
KCNQ1 act: potentiates or activates the human KCNQ1 potassium channel. P51787. CHO-K1 KCNQ1, thallium flux FluxOR fluorescence; stronger effect = higher value. B-score at 10 µM. hit rate 0.35% among 310,000;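 active means fluorescence ratio B-score, a plate-corrected score, at least three library SD, with initial intensity B-score within 5 SD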
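assay system = CHO-K1 cells stably expressing KCNQ1 | medium = assay buffer, equal DMSO in all wells | timing = 37 °C overnight plating, 90-min dark dye load, 20-min compound pretreatment | measured by = kinetic FluxOR thallium fluorescence, 10-s 1-Hz baseline, 110-s post-stimulus read | measure = fluorescence change relative to baseline, converted to B score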
Cl transport mod: modulators of human KCC2 chloride dependent transport | KCC2 cells, thallium flux FluoZin-2 fluorescence | B-score of Tl+ flux slope (higher = more flux/activation; lower = inhibition) at 10 µM | hit rate 2.2% among 190,000;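 active means thallium flux slope and its plate-corrected score both differing from the plate sample mean at a set confidence after two filtering rounds, in either direction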;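 further: slope of fluorescence scaled to starting intensity during 10 to 20 s after thallium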
KCNQ1 block: inhibitors of human KCNQ1 potassium channel | P51787 | CHO-K1 KCNQ1, FluxOR thallium flux fluorescence; stronger effect = higher value | B-score at 10 µM | hit rate 1.3% among 310,000;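 active means compounds whose thallium flux B-score, printed positive for inhibition, exceeds three library SD while starting fluorescence stays within three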;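 further: channel opened by potassium depolarization with thallium stimulus after 20 min compound exposure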
KCNK3 block: human KCNK3 channel inhibition, primary screen; CHO-KCNK3 thallium flux, FluxOR fluorescence; stronger effect = lower value; B-score at 10 µM; hit rate 0.84% among 340,000; AID 602410;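 active means B-score under library mean minus 4 SD, starting fluorescence ratio at most library mean plus 5 SD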;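 further: more negative B-score means stronger inhibition of thallium flux through KCNK3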
KCNK9 inh: blocks the human KCNK9 two-pore domain potassium channel | HEK293 KCNK9, FluxOR thallium flux fluorescence; stronger effect = lower value | AID 488922 | hit rate 1.2% among 310,000 | B-score at 10 µM;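 active means ratio B-score over 3 SD below the library mean, with starting fluorescence within 5 SD of its mean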;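 further: negative B-score means less thallium flux so channel inhibition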
KCNK9 block conf: human KCNK9 inhibitor confirmation; inhibition, % at 10 µM; HEK293 KCNK9 cells, FluxOR thallium flux fluorescence; hit rate 43% among 4,900; shares compounds with KCNK9 inh;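 active means thallium signal inhibited by more than 5 SD of the compound-free buffer control wells, on both duplicate plates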
Kir2-1 spec: selectivity of KCNK9 modulators against mouse Kir2.1. shares compounds with KCNK9 inh. inhibition, % at 10 µM. Kir2.1 cells, FluxOR thallium flux fluorescence. AID 492993. hit rate 4% among 4,900;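 active means thallium signal drop more than 5 SD beyond the mean of the no-compound control wells, seen in both duplicate plates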;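 further: signal is fluorescence rise after thallium addition divided by baseline fluorescence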
Target sequence (P35561 whole entry, looked up): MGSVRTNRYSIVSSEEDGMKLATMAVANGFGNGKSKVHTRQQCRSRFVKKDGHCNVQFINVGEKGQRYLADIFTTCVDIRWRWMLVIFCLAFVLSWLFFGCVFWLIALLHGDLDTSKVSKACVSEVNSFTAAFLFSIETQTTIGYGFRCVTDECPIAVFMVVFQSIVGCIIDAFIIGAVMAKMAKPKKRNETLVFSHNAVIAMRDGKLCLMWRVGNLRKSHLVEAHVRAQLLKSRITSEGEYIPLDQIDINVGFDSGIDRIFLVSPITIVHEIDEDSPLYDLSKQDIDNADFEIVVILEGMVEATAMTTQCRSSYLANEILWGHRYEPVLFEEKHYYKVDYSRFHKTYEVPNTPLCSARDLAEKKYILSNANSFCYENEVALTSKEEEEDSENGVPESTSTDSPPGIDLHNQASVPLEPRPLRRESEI
HEK293 Tl ctr: second check of KCNK9 modulator effects in non-induced HEK293 cells; hit rate 40% among 4,900; inhibition, % at 10 µM; shares compounds with KCNK9 inh; FluxOR thallium flux;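 active means thallium signal drop beyond 5 SD of the untreated control mean, on both duplicate plates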
Numbers stand for hits; - = inactive; . = not tested or not shown.

SMILES | hERG protect | KCNQ1 act | Cl transport mod | KCNQ1 block | KCNK3 block | KCNK9 inh | KCNK9 block conf | Kir2-1 spec | HEK293 Tl ctr
COc1ccc(C2CC2/C(C)=N/OC(=O)c2ccc(F)cc2)cc1 (stereo not drawn) | - | - | - | - | - | - | - | - | -
CC1O[C@@H](OC2C(O)C(O)C(CO)O[C@H]2OC2C[C@]3(C)C(CC(O)C4[C@@H]([C@]5(C)CC[C@@H](C(C)(C)O)O5)CC[C@]43C)[C@@]3(C)CCC(O)C(C)(C)C23)C(O)C(O)C1O (stereo partly drawn) | . | . | . | . | - | . | . | . | .
COc1ccccc1C/C(N)=N/OC(=O)COc1cccc2ccccc12 | - | - | . | - | - | - | - | - | -
CC(Oc1ccc(Cl)cc1)C(=O)Nc1ccccc1N1CCOCC1 (stereo not drawn) | . | . | . | . | - | . | . | . | .
CCOC(=O)C1CCN(S(=O)(=O)c2ccc(OC)c(C(=O)N3CCCCC3)c2)CC1 | - | - | . | - | - | - | . | . | .
CCOC(=O)C(Oc1ccc2c(-c3ccc(OC)cc3)cc(=O)oc2c1C)c1ccccc1 (stereo not drawn) | - | - | - | - | - | -11 | 50% | - | 32%
CCCCCn1c(=O)[nH]c2cc(C(=O)NCCc3ccc(OC)c(OC)c3)ccc2c1=O | - | - | - | - | - | - | . | . | .
COCCN(C(=O)COC(=O)C(c1ccccc1)c1ccccc1)c1c(N)n(Cc2ccccc2)c(=O)[nH]c1=O | - | - | . | - | - | - | . | . | .
COc1ccc(NC(=O)CN(C)C(=O)c2cc(C)on2)cc1 | - | - | . | - | - | - | . | . | .
NS(=O)(=O)c1cc(C(=O)N2CCNC(=O)C2)ccc1Cl | - | - | . | - | - | - | . | . | .
CC(C)C[C@@H](CN)NC(=O)c1nc[nH]c1C(=O)N[C@@H](C)C(=O)CNC[C@H](C)NC(=O)c1nc[nH]c1C(=O)N[C@@H](CC(C)C)C(=O)O | . | . | . | . | - | . | . | . | .
CC(=O)Nc1ccc2c(CSc3nnc(N)s3)cc(=O)oc2c1 | - | - | - | - | - | - | . | . | .
COc1ccccc1C/C(N)=N/OC(=O)COc1ccccc1C | - | - | - | - | - | - | - | - | -
CCOc1ccccc1N1CCN(Cc2ccc(Br)s2)CC1 | - | - | - | - | - | - | - | - | -
O=C(COC(=O)c1c2c(nc3ccccc13)CCCC2)Nc1ccc2c(c1)OCO2 | - | - | - | - | - | -12.4 | 48.0% | - | -
COc1ccc(NS(=O)(=O)c2cc(C(=O)N3CCN(C/C=C/c4ccccc4)CC3)ccc2C)cc1 | - | - | . | - | - | - | . | . | .
O=C(Cc1sc(Nc2ccccc2)nc1-c1ccccc1)NCc1ccccc1 | - | - | - | - | - | -9.2 | 62% | - | 31%
O=C(CC(Nc1ccc(Cl)cc1)C(=O)O)c1ccccc1 (stereo not drawn) | - | - | - | - | - | - | . | . | .
CC(=O)N(CCC(c1ccco1)C(C)C)Cc1ccc(Cl)cc1 (stereo not drawn) | - | - | - | - | - | -9.27 | 40.5% | 33.0% | 45.5%
Cc1cccc(NS(=O)(=O)c2cccc(C(=O)N3CCN(C/C=C/c4ccccc4)CC3)c2)c1 | . | . | . | . | - | . | . | . | .
COc1ccc(-n2nc([N+](=O)[O-])c(=NCCc3ccc(C)cc3)n2O)cc1 | - | - | - | - | - | - | - | - | -
Cc1ccc(-c2nc(C(=O)NCC3CCCO3)cc3c2[nH]c2ccccc23)cc1 (stereo not drawn) | - | - | . | 12 | - | -17 | 65% | - | 33%
CCN(CC)c1nc(C)nc2c1cnn2CCc1ccccc1 | - | - | - | - | - | - | - | - | -
O=C(COc1ccccc1[N+](=O)[O-])Nc1ccc2oc(=O)ccc2c1 | - | - | . | - | - | -9.6 | - | - | -
CCN(CC(=O)NCc1ccc(Cl)cc1)C(=O)c1sccc1C | . | . | . | . | - | . | . | . | .
SMILES | hERG protect | KCNQ1 act | Cl transport mod | KCNQ1 block | KCNK3 block | KCNK9 inh | KCNK9 block conf | Kir2-1 spec | HEK293 Tl ctr
Cc1sc2nc(C3CC3)nc(SCC(=O)N3CCc4ccccc4C3)c2c1C | - | - | - | - | - | - | - | - | -
Cc1ccc(C)c(OCCC(=O)NCCc2ccc(Cl)cc2)c1 | - | - | . | - | - | - | . | . | .
CCc1nnc(NS(=O)(=O)c2ccc(NCc3cc(Cl)cc(Cl)c3O)cc2)s1 | - | - | . | - | - | - | - | - | -
CC(C)c1nnc(NC(=O)CCC(=O)NC2CCCc3ccccc32)s1 (stereo not drawn) | - | - | - | - | - | - | . | . | .
CC(C)C[C@@H](CN)NC(=O)c1nc[nH]c1C(=O)N[C@@H](CC(C)C)C(=O)CNC[C@H](C)NC(=O)c1nc[nH]c1C(=O)N[C@@H](CC(C)C)C(=O)O | . | . | . | . | - | . | . | . | .
Cc1cc(C(=O)NNC(=O)/C=C/c2ccco2)c(C)o1 | . | . | . | . | - | . | . | . | .
CCN(C(=O)/C=C/c1ccccc1)C1CCCCC1 | - | - | . | - | - | - | - | - | -
COc1cccc(-n2nnnc2SCC(=O)Nc2ccc(NC(C)=O)cc2)c1 | - | - | . | - | - | - | . | . | .
COc1ccccc1C#Cc1ccc2c(=O)c3ccccc3n(C)c2c1 | - | - | . | - | - | -9.7 | 44% | - | -
O=C(Nc1ccccc1Cc1ccccc1)c1oc2ccccc2c1COc1ccccc1 | - | - | - | - | - | -8.74 | 51.0% | - | 31.0%
c1ccc(Cc2noc(CN3CCCN(C4Cc5ccccc5C4)CC3)n2)cc1 | - | - | - | - | - | - | . | . | .
O=C(c1cccc(S(=O)(=O)N2CCc3ccccc32)c1)N1CCN(c2ccccn2)CC1 | - | - | - | - | - | -10.1 | 36.0% | - | -
COc1ccc(NC2=NC(=S)N(c3ccc(C)cc3)C23CCCCC3)cc1 | - | - | . | - | - | - | . | . | .
O=[N+]([O-])c1ccccc1SN(Cc1ccccc1)c1ccccn1 | - | - | - | - | - | -8.59 | 39.5% | - | 43.5%
COc1ccc2c(C)cc(SCC(=O)Nc3nsc(-c4ccc(C)cc4)n3)nc2c1 | - | - | - | - | - | -14 | 48% | - | -
COc1ccc(S(=O)(=O)Cc2ccc(C(=O)N3CCN(c4cccc(C)c4)C(C)C3)o2)cc1 (stereo not drawn) | - | - | . | - | - | - | - | - | -
CC(=O)N1CCN(C(=O)c2ccc(S(=O)(=O)Nc3ccccc3F)cc2)CC1 | . | . | . | . | - | . | . | . | .
CN(CC(=O)Nc1ccc(F)c(F)c1F)C(=O)Cc1ccc(S(=O)(=O)N2CCOCC2)s1 | . | . | . | . | - | . | . | . | .
O=C(O)CN1C(=O)/C(=C\c2cc(Br)ccc2OCc2ccccc2F)SC1=S | - | - | . | - | - | - | - | - | -
O=C(Nc1cccc(S(=O)(=O)N2CCCCCC2)c1)C1CCN(C(=O)c2ccc(Cl)cc2)CC1 | - | - | . | - | - | - | - | - | -
Cc1c(C(=O)N2CCC(C)CC2)sc2ncnc(N3CCN(c4ccccc4)CC3)c12 | - | - | . | - | - | - | - | - | -

Screens (PubChem)
